Experimental data published in ChEMBL document CHEMBL1944596, “7,8-dichloro-1-oxo-β-carbolines as a versatile scaffold for the development of potent and selective kinase inhibitors with unusual binding modes” (J Med Chem, 2012).
Active and inactive are the calls of the source.

Experiments:
[1] = molecular target: Phosphatidylinositol 4-kinase beta (Homo sapiens, UniProt Q9UBF8); assay: Inhibition of PI4Kbeta using ATP as substrate
[2] = molecular target: Rho-associated protein kinase 2 (Homo sapiens, UniProt O75116); assay: Inhibition of ROCK2 using ATP as substrate
[3] = molecular target: Proto-oncogene tyrosine-protein kinase receptor Ret (Homo sapiens, UniProt P07949); assay: Inhibition of RET using ATP as substrate
[4] = Binding affinity to RSK4beta assessed as change in thermal denaturation at 10 uM by thermal stability shift assay
Procedure, shortened: (§1)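 Each compound was screened across a kinase panel by thermal stability shift assay. The read-out was the shift in protein melting temperature (ΔTm, in °C) relative to the unliganded kinase. A ΔTm of 4.0 °C served as the hit cutoff.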

[5] = Growth inhibition of human RS4:11 cells after 48 hrs by WST-1 assay; type: functional, cell-based; conditions: RS4-11, 48 h
Procedure, shortened: (§2)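 Compound (0–10 μM) added to the culture medium and incubated 48 h. Proliferation and viability read by WST-1 reagent. Survival expressed as percentage of control cultures and IC50 derived by curve fitting.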

[6] = molecular target: Protein kinase C gamma type (Homo sapiens) (UniProt P05129); assay: Binding affinity to PKCgamma assessed as change in thermal denaturation at 10 uM by thermal stability shift assay; procedure, shortened: as §1
[7] = molecular target: Phosphatidylinositol 4,5-bisphosphate 3-kinase catalytic subunit beta isoform (Homo sapiens, UniProt P42338); assay: Inhibition of PI3Kbeta using ATP as substrate
[8] = Inhibition of S6K using ATP as substrate
[9] = molecular target: T1, Dual specificity tyrosine-phosphorylation-regulated kinase 2 (Homo sapiens) (UniProt Q92630); assay: Binding affinity to DYRK2 assessed as change in thermal denaturation at 10 uM by thermal stability shift assay; procedure, shortened: as §1
T1 sequence (whole entry): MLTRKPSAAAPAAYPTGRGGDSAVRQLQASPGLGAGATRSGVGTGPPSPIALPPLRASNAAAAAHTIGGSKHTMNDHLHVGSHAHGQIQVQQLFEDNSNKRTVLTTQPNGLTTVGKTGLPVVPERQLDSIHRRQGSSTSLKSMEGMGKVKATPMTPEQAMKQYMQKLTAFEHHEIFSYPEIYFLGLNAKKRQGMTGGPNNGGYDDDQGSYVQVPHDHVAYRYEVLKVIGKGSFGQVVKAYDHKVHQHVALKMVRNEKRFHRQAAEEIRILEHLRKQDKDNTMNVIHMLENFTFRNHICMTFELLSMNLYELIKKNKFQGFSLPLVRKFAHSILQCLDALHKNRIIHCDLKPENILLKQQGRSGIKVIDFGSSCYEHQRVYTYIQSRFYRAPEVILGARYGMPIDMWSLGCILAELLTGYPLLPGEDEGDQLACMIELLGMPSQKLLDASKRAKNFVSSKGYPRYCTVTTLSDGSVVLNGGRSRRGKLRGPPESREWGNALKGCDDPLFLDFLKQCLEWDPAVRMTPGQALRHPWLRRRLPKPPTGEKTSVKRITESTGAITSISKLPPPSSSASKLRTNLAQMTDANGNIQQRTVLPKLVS

[10] = molecular target: T2, Serine/threonine-protein kinase 17B (Homo sapiens) (UniProt O94768); assay: Binding affinity to DRAK2 assessed as change in thermal denaturation at 10 uM by thermal stability shift assay; procedure, shortened: as §1
T2 sequence (whole entry): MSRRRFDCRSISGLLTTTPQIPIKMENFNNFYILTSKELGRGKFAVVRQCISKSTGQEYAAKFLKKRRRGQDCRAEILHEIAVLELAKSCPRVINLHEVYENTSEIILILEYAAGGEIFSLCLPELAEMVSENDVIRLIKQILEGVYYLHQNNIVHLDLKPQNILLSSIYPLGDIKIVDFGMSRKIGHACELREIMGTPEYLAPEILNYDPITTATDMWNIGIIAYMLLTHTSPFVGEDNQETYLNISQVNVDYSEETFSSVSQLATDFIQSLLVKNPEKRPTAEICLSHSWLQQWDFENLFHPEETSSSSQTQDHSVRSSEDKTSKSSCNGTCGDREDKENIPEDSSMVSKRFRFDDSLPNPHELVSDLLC

[11] = molecular target: Glycogen synthase kinase-3 beta (Homo sapiens) (UniProt P49841); assay: Binding affinity to GSK3-beta assessed as change in thermal denaturation at 10 uM by thermal stability shift assay; procedure, shortened: as §1
[12] = molecular target: Phosphatidylinositol 4,5-bisphosphate 3-kinase catalytic subunit alpha isoform (Homo sapiens, UniProt P42336); assay: Inhibition of PI3Kalpha using ATP as substrate
[13] = molecular target: Phosphatidylinositol 4,5-bisphosphate 3-kinase catalytic subunit gamma isoform (Homo sapiens, UniProt P48736); assay: Inhibition of PI3Kgamma using ATP as substrate
[14] = molecular target: Serine/threonine-protein kinase pim-3 (Homo sapiens, UniProt Q86V86); assay: Inhibition of PIM3 using ATP as substrate
[15] = molecular target: Phosphatidylinositol 4,5-bisphosphate 3-kinase catalytic subunit delta isoform (Homo sapiens, UniProt O00329); assay: Inhibition of PI3Kdelta using ATP as substrate
[16] = molecular target: Serine/threonine-protein kinase mTOR (Homo sapiens, UniProt P42345); assay: Inhibition of mTOR using ATP as substrate
[17] = Growth inhibition of human SEM cells after 48 hrs by WST-1 assay; type: functional, cell-based; procedure, shortened: as §2
[18] = molecular target: BMP-2-inducible protein kinase (Homo sapiens) (UniProt Q9NSY1); assay: Binding affinity to BIKE assessed as change in thermal denaturation at 10 uM by thermal stability shift assay; procedure, shortened: as §1
K562 = assay: Growth inhibition of human K562 cells after 48 hrs by WST-1 assay; type: functional, cell-based; conditions: K562, 48 h; procedure, shortened: as §2
[19] = Inhibition of PKA using ATP as substrate
[20] = molecular target: Protein kinase C theta type (Homo sapiens, UniProt Q04759); assay: Inhibition of PKCtheta using ATP as substrate
[21] = molecular target: Serine/threonine-protein kinase pim-2 (Homo sapiens, UniProt Q9P1W9); assay: Inhibition of PIM2 using ATP as substrate
[22] = molecular target: Phosphatidylinositol 3-kinase catalytic subunit type 3 (Homo sapiens, UniProt Q8NEB9); assay: Inhibition of VPS34 using ATP as substrate
[23] = molecular target: Vascular endothelial growth factor receptor 2 (Homo sapiens, UniProt P35968); assay: Inhibition of KDR using ATP as substrate
[24] = molecular target: Serine/threonine-protein kinase pim-1 (Homo sapiens, UniProt P11309); assay: Inhibition of PIM1 using ATP as substrate
[25] = molecular target: Mast/stem cell growth factor receptor Kit (Homo sapiens) (UniProt P10721); assay: Inhibition of cKIT using ATP as substrate
[26] = molecular target: Platelet-derived growth factor receptor alpha (Homo sapiens) (UniProt P16234); assay: Inhibition of PDGFRalpha using ATP as substrate

Glycogen synthase kinase-3 beta (Homo sapiens), sequence (P49841 whole entry, looked up, canonical isoform): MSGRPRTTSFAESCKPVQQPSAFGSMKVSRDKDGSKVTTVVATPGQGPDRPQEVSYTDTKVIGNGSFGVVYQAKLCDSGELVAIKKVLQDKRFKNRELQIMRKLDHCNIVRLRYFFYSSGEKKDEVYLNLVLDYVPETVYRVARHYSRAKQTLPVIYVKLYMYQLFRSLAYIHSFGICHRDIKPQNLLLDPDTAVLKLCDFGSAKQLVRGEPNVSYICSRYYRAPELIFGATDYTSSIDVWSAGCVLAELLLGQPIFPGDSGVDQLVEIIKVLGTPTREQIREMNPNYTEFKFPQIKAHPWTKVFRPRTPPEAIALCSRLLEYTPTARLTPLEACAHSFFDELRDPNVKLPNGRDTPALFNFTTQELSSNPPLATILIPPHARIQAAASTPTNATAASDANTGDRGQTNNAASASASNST
BMP-2-inducible protein kinase (Homo sapiens), sequence (Q9NSY1 whole entry, looked up): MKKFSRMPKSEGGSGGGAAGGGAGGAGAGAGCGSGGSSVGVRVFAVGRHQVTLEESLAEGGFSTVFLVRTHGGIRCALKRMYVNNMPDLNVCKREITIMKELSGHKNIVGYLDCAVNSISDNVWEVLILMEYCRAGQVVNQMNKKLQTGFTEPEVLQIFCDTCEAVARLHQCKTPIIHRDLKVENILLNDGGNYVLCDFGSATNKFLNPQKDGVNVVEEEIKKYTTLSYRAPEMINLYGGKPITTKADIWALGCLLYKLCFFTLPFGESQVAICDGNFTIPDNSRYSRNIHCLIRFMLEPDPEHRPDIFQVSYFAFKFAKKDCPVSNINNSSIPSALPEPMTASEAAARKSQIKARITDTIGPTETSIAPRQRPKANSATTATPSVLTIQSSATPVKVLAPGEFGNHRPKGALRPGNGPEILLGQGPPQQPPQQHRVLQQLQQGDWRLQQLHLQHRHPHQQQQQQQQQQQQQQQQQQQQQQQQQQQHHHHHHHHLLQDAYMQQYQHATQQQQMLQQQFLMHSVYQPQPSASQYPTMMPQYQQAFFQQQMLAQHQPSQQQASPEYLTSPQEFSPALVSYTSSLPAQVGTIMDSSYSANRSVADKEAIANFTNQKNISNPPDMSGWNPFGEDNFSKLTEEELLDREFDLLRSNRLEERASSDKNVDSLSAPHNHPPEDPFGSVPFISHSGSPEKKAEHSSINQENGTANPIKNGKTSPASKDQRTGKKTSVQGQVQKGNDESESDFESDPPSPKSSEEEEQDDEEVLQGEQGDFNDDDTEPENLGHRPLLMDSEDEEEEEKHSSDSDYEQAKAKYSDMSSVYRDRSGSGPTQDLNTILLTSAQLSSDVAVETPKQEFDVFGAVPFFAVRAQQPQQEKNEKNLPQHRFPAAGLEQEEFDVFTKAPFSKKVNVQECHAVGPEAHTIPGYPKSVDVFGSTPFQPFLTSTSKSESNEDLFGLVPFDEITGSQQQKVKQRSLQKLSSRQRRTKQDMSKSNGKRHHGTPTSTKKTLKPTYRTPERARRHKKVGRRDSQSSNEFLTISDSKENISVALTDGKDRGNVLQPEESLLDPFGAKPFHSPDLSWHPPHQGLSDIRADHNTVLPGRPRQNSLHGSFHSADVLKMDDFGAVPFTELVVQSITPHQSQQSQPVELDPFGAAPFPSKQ
Phosphatidylinositol 4-kinase beta, sequence (Q9UBF8 whole entry): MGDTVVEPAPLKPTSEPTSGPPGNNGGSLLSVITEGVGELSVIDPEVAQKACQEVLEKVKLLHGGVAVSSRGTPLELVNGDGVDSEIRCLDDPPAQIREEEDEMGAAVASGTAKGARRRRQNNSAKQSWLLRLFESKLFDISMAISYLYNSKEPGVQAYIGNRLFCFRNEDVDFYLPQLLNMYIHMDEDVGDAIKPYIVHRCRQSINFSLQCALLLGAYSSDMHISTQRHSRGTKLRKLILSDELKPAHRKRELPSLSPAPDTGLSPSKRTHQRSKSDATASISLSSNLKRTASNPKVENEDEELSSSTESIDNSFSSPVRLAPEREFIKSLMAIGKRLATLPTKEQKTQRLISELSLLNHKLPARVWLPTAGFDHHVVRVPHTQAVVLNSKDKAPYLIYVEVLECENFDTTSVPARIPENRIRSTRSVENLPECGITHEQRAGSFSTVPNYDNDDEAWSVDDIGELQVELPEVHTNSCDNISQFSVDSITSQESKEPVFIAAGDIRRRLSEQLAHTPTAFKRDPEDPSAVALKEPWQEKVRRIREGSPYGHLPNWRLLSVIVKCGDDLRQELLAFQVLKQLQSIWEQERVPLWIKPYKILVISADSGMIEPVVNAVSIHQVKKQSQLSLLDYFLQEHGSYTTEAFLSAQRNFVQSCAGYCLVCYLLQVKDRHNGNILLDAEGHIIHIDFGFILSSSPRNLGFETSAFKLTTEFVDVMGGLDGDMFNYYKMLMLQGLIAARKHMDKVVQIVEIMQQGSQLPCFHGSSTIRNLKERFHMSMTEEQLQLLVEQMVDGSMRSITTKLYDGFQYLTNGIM
Phosphatidylinositol 3-kinase catalytic subunit type 3, sequence (Q8NEB9 whole entry): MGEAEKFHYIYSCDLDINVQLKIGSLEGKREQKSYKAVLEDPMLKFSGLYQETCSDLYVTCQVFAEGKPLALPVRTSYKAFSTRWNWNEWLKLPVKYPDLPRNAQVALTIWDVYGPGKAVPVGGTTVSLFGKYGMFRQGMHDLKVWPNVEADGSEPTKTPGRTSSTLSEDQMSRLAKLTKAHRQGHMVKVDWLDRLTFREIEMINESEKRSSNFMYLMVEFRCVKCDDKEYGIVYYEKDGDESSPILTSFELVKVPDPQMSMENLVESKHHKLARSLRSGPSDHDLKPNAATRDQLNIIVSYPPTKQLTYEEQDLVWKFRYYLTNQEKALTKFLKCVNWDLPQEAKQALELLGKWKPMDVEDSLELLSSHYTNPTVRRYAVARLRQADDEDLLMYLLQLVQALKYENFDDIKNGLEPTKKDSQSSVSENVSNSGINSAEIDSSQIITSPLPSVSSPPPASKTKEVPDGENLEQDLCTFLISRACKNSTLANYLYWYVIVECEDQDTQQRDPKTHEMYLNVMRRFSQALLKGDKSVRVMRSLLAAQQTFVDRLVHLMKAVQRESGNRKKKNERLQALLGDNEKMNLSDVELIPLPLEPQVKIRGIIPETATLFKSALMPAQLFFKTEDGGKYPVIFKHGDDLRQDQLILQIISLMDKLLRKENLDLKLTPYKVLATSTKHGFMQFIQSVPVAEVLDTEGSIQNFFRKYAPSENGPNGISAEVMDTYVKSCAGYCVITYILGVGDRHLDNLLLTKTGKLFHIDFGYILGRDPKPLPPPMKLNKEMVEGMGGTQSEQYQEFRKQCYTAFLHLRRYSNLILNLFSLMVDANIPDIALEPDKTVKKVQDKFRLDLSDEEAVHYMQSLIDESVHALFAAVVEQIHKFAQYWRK
Phosphatidylinositol 4,5-bisphosphate 3-kinase catalytic subunit beta isoform, sequence (P42338 whole entry, canonical isoform): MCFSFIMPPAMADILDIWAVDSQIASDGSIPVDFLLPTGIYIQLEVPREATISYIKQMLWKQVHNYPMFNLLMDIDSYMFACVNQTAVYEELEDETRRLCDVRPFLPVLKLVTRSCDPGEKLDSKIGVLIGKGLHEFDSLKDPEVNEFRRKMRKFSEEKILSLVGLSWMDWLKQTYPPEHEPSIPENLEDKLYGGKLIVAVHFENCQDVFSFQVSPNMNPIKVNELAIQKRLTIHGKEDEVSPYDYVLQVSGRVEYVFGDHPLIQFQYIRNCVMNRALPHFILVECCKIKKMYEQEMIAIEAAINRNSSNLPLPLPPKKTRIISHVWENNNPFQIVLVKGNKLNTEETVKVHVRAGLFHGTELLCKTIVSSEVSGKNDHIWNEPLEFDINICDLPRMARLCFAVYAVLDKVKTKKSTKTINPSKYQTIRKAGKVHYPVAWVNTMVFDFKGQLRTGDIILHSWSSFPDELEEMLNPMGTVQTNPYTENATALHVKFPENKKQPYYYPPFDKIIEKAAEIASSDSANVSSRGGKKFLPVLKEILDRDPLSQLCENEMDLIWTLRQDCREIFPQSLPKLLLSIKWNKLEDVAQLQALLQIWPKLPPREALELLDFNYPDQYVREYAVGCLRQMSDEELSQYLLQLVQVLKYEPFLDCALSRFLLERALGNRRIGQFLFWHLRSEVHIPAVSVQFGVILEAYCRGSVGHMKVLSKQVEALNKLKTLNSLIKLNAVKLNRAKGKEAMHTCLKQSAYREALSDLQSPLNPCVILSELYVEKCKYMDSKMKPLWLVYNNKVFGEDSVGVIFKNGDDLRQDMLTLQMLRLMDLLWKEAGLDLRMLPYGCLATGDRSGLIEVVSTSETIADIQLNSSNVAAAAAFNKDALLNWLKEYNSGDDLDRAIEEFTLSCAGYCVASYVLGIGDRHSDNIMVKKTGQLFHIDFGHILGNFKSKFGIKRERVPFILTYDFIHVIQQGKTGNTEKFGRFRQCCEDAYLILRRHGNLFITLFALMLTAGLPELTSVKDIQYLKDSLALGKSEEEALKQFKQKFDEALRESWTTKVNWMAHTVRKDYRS

ΔTm [4] [°C] | ΔTm [6] [°C] | ΔTm [9] [°C] | ΔTm [10] [°C] | ΔTm [11] [°C] | ΔTm [18] [°C] | Structure (SMILES) | also measured
0.1 | 0.5 | 0.7 | 2.6 | 2.5 | 1.3 | Cn1c2c(c3ccc(Cl)c(Cl)c31)C(C#N)C1(CCCC1)NC2=O (configuration not stated) | 
0.2 | 4.5 | 0.9 | 1.1 | 1.5 | -0.5 | CCN1CCC2(CC1)NC(=O)c1c(c3ccc(Cl)c(Cl)c3n1C)C2C#N (racemic) | 
0.1 | 0.4 | 0.5 | 0.3 | 1.8 | 1.1 | Cn1c2c(c3ccccc31)C(C#N)C(C)(C)NC2=O (configuration not stated) | 
-0.2 | 1.3 | 1.4 | 2.3 | 2.6 | 1.1 | N#CC1c2c([nH]c3c(Cl)c(Cl)ccc23)C(=O)NC12CCCCC2 (racemic) | 
0.4 | 0 | 0.9 | 1.6 | 0.2 | 0.4 | CC(=O)NCC1c2c(n(C)c3c(Cl)c(Cl)ccc23)C(=O)NC1(C)C (racemic) | 
2.3 | 1.7 | 2 | 4.8 | 5.6 | 2.8 | Cn1c2c(c3ccc(Cl)c(Cl)c31)C(C#N)C(C)(C)NC2=O (configuration not stated) | 
0.7 | 1.7 | 0.2 | 6.4 | 0.6 | 1.7 | Cn1c2c(c3ccc(Cl)c(Cl)c31)C(CN)C(C)(C)NC2=O (racemic) | 
1.2 | 0.2 | 2.4 | 3 | 2.9 | 5.2 | Cn1c2c(Cl)c(Cl)ccc2c2cc(N)[nH]c(=O)c21 | 
-0.4 | 0.2 | 0.3 | 0 | -0.2 | 0 | Cn1c2c(c3ccc(Cl)c(Cl)c31)C(C#N)C1(CCN(C(=O)OC(C)(C)C)CC1)NC2=O (racemic) | 
4 | 1.2 | 4.1 | 3.6 | 1.4 | 8.2 | Cn1c2c(Cl)c(Cl)ccc2c2cc[nH]c(=O)c21 | 
-0.1 | 0.8 | 0.6 | 2.9 | 2 | 1.2 | CCC1(CC)NC(=O)c2c(c3ccc(Cl)c(Cl)c3n2C)C1C#N (configuration not stated) | 
0.1 | 0.7 | 1.3 | 2.1 | 4.7 | 1.2 | CC1(C)NC(=O)c2[nH]c3c(Cl)c(Cl)ccc3c2C1C#N (configuration not stated) | 
0.2 | 3.9 | 1.3 | 1.2 | 2.2 | 0.8 | CN1CCC2(CC1)NC(=O)c1c(c3ccc(Cl)c(Cl)c3n1C)C2C#N (racemic) | inhibition [25]: inactive; inhibition [26]: inactive
1.4 | 1.2 | 1.6 | 2.2 | 4.6 | 5.3 | Cn1c2c(Cl)c(Cl)ccc2c2cn[nH]c(=O)c21 | 
0 | 1 | 1 | 1.7 | 3.4 | 2.3 | Cn1c2c(c3ccc(Cl)c(Cl)c31)C(C#N)C1(CCOCC1)NC2=O (configuration not stated) | 

Structure (SMILES) | ΔTm [4] [°C] | ΔTm [6] [°C] | ΔTm [9] [°C] | ΔTm [10] [°C] | ΔTm [11] [°C] | ΔTm [18] [°C] | also measured
Cn1c2c(c3ccc(Cl)c(Cl)c31)C(C#N)C1(CCNCC1)NC2=O (racemic) | 0.8 | 6.1 | 3.6 | 3.4 | 3.9 | 1 | IC50 [1]: 2.5 µM; IC50 [2]: 0.22 µM; IC50 [3]: 7.7 µM; IC50 [5]: 3.57 µM; IC50 [7]: 8.6 µM; IC50 [8]: 0.23 µM; IC50 [12]: > 9.1 µM; IC50 [13]: 3.1 µM; IC50 [14]: 0.09 µM; IC50 [15]: 4.7 µM; IC50 [16]: > 9.1 µM; IC50 [17]: 4.68 µM; IC50 (K562): 6.49 µM; IC50 [19]: 0.077 µM; IC50 [20]: 1.4 µM; IC50 [21]: 0.24 µM; IC50 [22]: > 9.1 µM; IC50 [23]: 7.2 µM; IC50 [24]: 0.06 µM
